Tests used:
[1] = Metabolic stability of the compound in carboxylesterase 1 knockout mouse brain assessed as parent compound remaining at 10 uM measured after 1 hr in by UPLC analysis; type: ADME, tissue-based
How it was run: (§1)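 Plasma, or liver or brain homogenised 10-fold in 0.1 M potassium phosphate buffer, from CES1−/− mice. Spiked with 10 μM prodrug (final) and shaken at 37 °C for 1 h, in triplicate. Samples at 0 and 1 h were quenched with three volumes of acetonitrile containing losartan. Intact prodrug was measured by UHPLC-orbitrap MS and expressed as % remaining, mean ± SE.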

[2] = Metabolic stability of the compound in carboxylesterase 1 knockout mouse liver assessed as parent compound remaining at 10 uM measured after 1 hr in by UPLC analysis; type: ADME, tissue-based; how it was run: as §1
[3] = Metabolic stability of the compound in carboxylesterase 1 knockout mouse plasma assessed as parent compound remaining at 10 uM measured after 1 hr in by UPLC analysis; type: ADME, cell-free; how it was run: as §1
[4] = Prodrug conversion in carboxylesterase 1 knockout C57BL/6 mouse plasma assessed as increase in 2,6-Dimethoxy-4-(4-phenyl-5-thiophen-2-yl-1H-imidazol-2-yl)phenol release at 10 mg/kg, po administered as single dose measured after 2 hrs by LC-MS/MS analysis; type: ADME, organism-based; details: in vivo
[5] = Prodrug conversion in carboxylesterase 1 knockout C57BL/6 mouse brain assessed as increase in 2,6-Dimethoxy-4-(4-phenyl-5-thiophen-2-yl-1H-imidazol-2-yl)phenol release at 10 mg/kg, po administered as single dose measured after 2 hrs by LC-MS/MS analysis; type: ADME, organism-based; details: in vivo
[6] = Ratio of prodrug conversion in carboxylesterase 1 knockout C57BL/6 mouse brain to plasma assessed as 2,6-Dimethoxy-4-(4-phenyl-5-thiophen-2-yl-1H-imidazol-2-yl)phenol release at 10 mg/kg, po administered as single dose measured after 2 hrs by LC-MS/MS analysis; type: ADME, organism-based
How it was run: (§2)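 Mice are killed 2 h post-dose by CO2, with cardiac-puncture plasma and whole brain taken. After acetonitrile/losartan extraction, released parent and intact prodrug are measured by LC-MS/MS. Brain-to-plasma ratio is computed from released-parent levels; mean ± SEM.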

[7] = Drug release in carboxylesterase 1 knockout C57BL/6 mouse plasma at 10 mg/kg, po administered as single dose measured after 2 hrs by LC-MS/MS analysis; type: ADME, organism-based; details: in vivo, read-out: Activity; how it was run: as §2
[8] = Drug release in carboxylesterase 1 knockout C57BL/6 mouse brain at 10 mg/kg, po administered as single dose measured after 2 hrs by LC-MS/MS analysis; type: ADME, organism-based; details: in vivo; how it was run: as §2
[9] = Brain to plasma ratio in carboxylesterase 1 knockout C57BL/6 mouse at 10 mg/kg, po administered as single dose measured after 2 hrs by LC-MS/MS analysis; type: ADME, organism-based; how it was run: as §2
[10] = Tmax in carboxylesterase 1 knockout C57BL/6 mouse plasma at 10 mg/kg, po administered as single dose measured upto 8 hrs by LC-MS/MS analysis; type: ADME, organism-based
How it was run: (§3)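 Cardiac blood is spun to plasma and brains are flash frozen. Intact prodrug and released parent are quantified by LC-MS/MS against matrix-matched standards. Parameters come from non-compartmental analysis; mean ± SEM.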

[11] = Tmax in carboxylesterase 1 knockout C57BL/6 mouse brain at 10 mg/kg, po administered as single dose measured upto 8 hrs by LC-MS/MS analysis; type: ADME, organism-based; how it was run: as §3
[12] = Half life in carboxylesterase 1 knockout C57BL/6 mouse plasma at 10 mg/kg, po administered as single dose measured upto 8 hrs by LC-MS/MS analysis; type: ADME, organism-based; how it was run: as §3
[13] = Half life in carboxylesterase 1 knockout C57BL/6 mouse brain at 10 mg/kg, po administered as single dose measured upto 8 hrs by LC-MS/MS analysis; type: ADME, organism-based; how it was run: as §3
[14] = Cmax in carboxylesterase 1 knockout C57BL/6 mouse plasma at 10 mg/kg, po administered as single dose measured upto 8 hrs by LC-MS/MS analysis; type: ADME, organism-based; parameters: time < 8 hrs, dose 10 mg/kg, route po; details: in vivo; how it was run: as §3
[15] = Cmax in carboxylesterase 1 knockout C57BL/6 mouse brain at 10 mg/kg, po administered as single dose measured upto 8 hrs by LC-MS/MS analysis; type: ADME, organism-based; parameters: time < 8 hrs, dose 10 mg/kg, route po; details: in vivo; how it was run: as §3
[16] = AUC in carboxylesterase 1 knockout C57BL/6 mouse plasma at 10 mg/kg, po administered as single dose measured upto 8 hrs by LC-MS/MS analysis; type: ADME, organism-based; parameters: time < 8 hrs, dose 10 mg/kg, route po; details: in vivo; how it was run: as §3
[17] = AUC in carboxylesterase 1 knockout C57BL/6 mouse brain at 10 mg/kg, po administered as single dose measured upto 8 hrs by LC-MS/MS analysis; type: ADME, organism-based; parameters: time < 8 hrs, dose 10 mg/kg, route po; details: in vivo; how it was run: as §3
[18] = Stability in carboxylesterase 1 knockout C57BL/6 mouse assessed as intact compound level at 10 mg/kg, po administered as single dose measured upto 8 hrs by LC-MS/MS analysis; type: ADME, organism-based; details: in vivo, read-out: Stability
[19] = Prodrug conversion in carboxylesterase 1 knockout C57BL/6 mouse assessed as increase in 2,6-Dimethoxy-4-(4-phenyl-5-thiophen-2-yl-1H-imidazol-2-yl)phenol release at 10 mg/kg, po administered as single dose measured after 2 hrs by LC-MS/MS analysis; type: ADME, organism-based; details: in vivo
[20] = Prodrug conversion in carboxylesterase 1 knockout C57BL/6 mouse brain assessed as increase in 2,6-Dimethoxy-4-(4-phenyl-5-thiophen-2-yl-1H-imidazol-2-yl)phenol release at 15.12 mg/kg, po administered as single dose measured after 2 hrs by LC-MS/MS analysis; type: ADME, organism-based; details: in vivo
[21] = Stability in carboxylesterase 1 knockout C57BL/6 mouse plasma assessed as intact compound level at 15.12 mg/kg, po administered as single dose measured upto 8 hrs by LC-MS/MS analysis; type: ADME, organism-based; details: read-out: Stability
[22] = Stability in carboxylesterase 1 knockout C57BL/6 mouse brain assessed as intact compound level at 15.12 mg/kg, po administered as single dose measured upto 8 hrs by LC-MS/MS analysis; type: ADME, organism-based; details: read-out: Stability
[23] = Tmax in carboxylesterase 1 knockout C57BL/6 mouse plasma at 15.12 mg/kg, po administered as single dose measured upto 8 hrs by LC-MS/MS analysis; type: ADME, organism-based
[24] = Tmax in carboxylesterase 1 knockout C57BL/6 mouse brain at 15.12 mg/kg, po administered as single dose measured upto 8 hrs by LC-MS/MS analysis; type: ADME, organism-based
[25] = Half life in carboxylesterase 1 knockout C57BL/6 mouse plasma at 15.12 mg/kg, po administered as single dose measured upto 8 hrs by LC-MS/MS analysis; type: ADME, organism-based
[26] = Half life in carboxylesterase 1 knockout C57BL/6 mouse brain at 15.12 mg/kg, po administered as single dose measured upto 8 hrs by LC-MS/MS analysis; type: ADME, organism-based
[27] = Prodrug conversion in carboxylesterase 1 knockout C57BL/6 mouse plasma assessed as Cmax of 2,6-Dimethoxy-4-(4-phenyl-5-thiophen-2-yl-1H-imidazol-2-yl)phenol at 15.12 mg/kg, po administered as single dose measured upto 8 hrs by LC-MS/MS analysis; type: ADME, organism-based; parameters: dose 15.12 mg/kg, time < 8 hrs, route po; details: in vivo
[28] = Prodrug conversion in carboxylesterase 1 knockout C57BL/6 mouse brain assessed as Cmax of 2,6-Dimethoxy-4-(4-phenyl-5-thiophen-2-yl-1H-imidazol-2-yl)phenol at 15.12 mg/kg, po administered as single dose measured upto 8 hrs by LC-MS/MS analysis; type: ADME, organism-based; parameters: dose 15.12 mg/kg, time < 8 hrs, route po; details: in vivo
[29] = Prodrug conversion in carboxylesterase 1 knockout C57BL/6 mouse plasma assessed as AUC of 2,6-Dimethoxy-4-(4-phenyl-5-thiophen-2-yl-1H-imidazol-2-yl)phenol at 15.12 mg/kg, po administered as single dose measured upto 8 hrs by LC-MS/MS analysis; type: ADME, organism-based; parameters: time < 8 hrs, dose 15.12 mg/kg, route po; details: in vivo
[30] = Prodrug conversion in carboxylesterase 1 knockout C57BL/6 mouse brain assessed as AUC of 2,6-Dimethoxy-4-(4-phenyl-5-thiophen-2-yl-1H-imidazol-2-yl)phenol at 15.12 mg/kg, po administered as single dose measured upto 8 hrs by LC-MS/MS analysis; type: ADME, organism-based; parameters: time < 8 hrs, dose 15.12 mg/kg, route po; details: in vivo

Row | SMILES | Stability [1] | Stability [2] | Stability [3] | further results
1 | COc1cc(-c2nc(-c3ccccc3)c(-c3cccs3)[nH]2)cc(OC)c1OC(=O)N1C2CCCC1CC2 | 76% | 95% | 85% | 
2 | COc1cc(-c2nc(-c3ccccc3)c(-c3cccs3)[nH]2)cc(OC)c1OC(=O)C(C)(C)C | 93% | 0% | 1% | 
3 | COc1cc(-c2nc(-c3ccccc3)c(-c3cccs3)[nH]2)cc(OC)c1OCOP(=O)(O)OCOC(=O)OC(C)C | 79% | 11% | 100% | 
4 | COc1cc(-c2nc(-c3ccccc3)c(-c3cccs3)[nH]2)cc(OC)c1OC(C)=O | 6% | 0% | 28% | 
5 | COc1cc(-c2nc(-c3ccccc3)c(-c3cccs3)[nH]2)cc(OC)c1OP(=O)(O)O | 102% | 55% | 91% | 
6 | CCCCCC(=O)Oc1c(OC)cc(-c2nc(-c3ccccc3)c(-c3cccs3)[nH]2)cc1OC | 63% | 1% | 13% | Drug metabolism [4]: 355 nM; Drug metabolism [5]: 36.5 nM; BPR [6]: 0.1
7 | COc1cc(-c2nc(-c3cccs3)c(-c3ccccc3)[nH]2)cc(OC)c1O | 89% | 98% | 103% | concentration [7]: 23 nM; Activity [8]: 4.9 nM; Kp at 2 h [9]: 0.1; Tmax [10]: 30 min; Tmax [11]: 30 min; half-life [12]: 27.6 min; half-life [13]: 37.8 min; Cmax [14]: 307 nM; Cmax [15]: 60 pmol/g; AUC [16]: 0.27 µM·h; AUC [17]: 52.8 pmol·h/g
8 | COc1cc(-c2nc(-c3ccccc3)c(-c3cccs3)[nH]2)cc(OC)c1OC(=O)OC(OC(=O)C(C)(C)C)c1ccccc1 (centres undefined) | 69% | 80% | 83% | 
9 | COc1cc(-c2nc(-c3ccccc3)c(-c3cccs3)[nH]2)cc(OC)c1OC(=O)N1C2CCC1CC(N1CCCCC1)C2 (centres undefined) | 84% | 78% | 87% | 
10 | CCC1CCCC(CC)N1C(=O)Oc1c(OC)cc(-c2nc(-c3ccccc3)c(-c3cccs3)[nH]2)cc1OC (centres undefined) | 90% | 51% | 78% | 
11 | COc1cc(-c2nc(-c3ccccc3)c(-c3cccs3)[nH]2)cc(OC)c1OC(=O)N(C)C | 100% | 100% | 96% | concentration at 8 h [18]: 4300 nM; Drug metabolism [19]: 540.9 nM
12 | CCCCCN(C)C(=O)Oc1c(OC)cc(-c2nc(-c3ccccc3)c(-c3cccs3)[nH]2)cc1OC | 86% | 85% | 50% | 
13 | COc1cc(-c2nc(-c3ccccc3)c(-c3cccs3)[nH]2)cc(OC)c1OC(=O)N1CCC(N2CCCCC2)CC1 | 48% |  | 90% | Drug metabolism [20]: 72.3 nM; concentration at 8 h [21]: 195 nM; concentration at 8 h [22]: 86.5 nM; Tmax [23]: 60 min; Tmax [24]: 60 min; half-life [25]: 84 min; half-life [26]: 180 min; Cmax [27]: 148.9 pmol·h/g; Cmax [28]: 403 pmol·h/g; AUC [29]: 273.4 pmol·h/g; AUC [30]: 187.1 pmol·h/g
14 | CCCCCNC(=O)Oc1c(OC)cc(-c2nc(-c3ccccc3)c(-c3cccs3)[nH]2)cc1OC | 68% | 83% | 60% | 
15 | CCCCCCCNC(=O)Oc1c(OC)cc(-c2nc(-c3ccccc3)c(-c3cccs3)[nH]2)cc1OC | 84% | 97% | 60% | 
16 | COc1cc(-c2nc(-c3ccccc3)c(-c3cccs3)[nH]2)cc(OC)c1OCOP(=O)(O)O | 1% | 21% | 96% | 
17 | COc1cc(-c2nc(-c3ccccc3)c(-c3cccs3)[nH]2)cc(OC)c1OC(=O)C1=CN(C)C=CC1 | 46% | 22% | 52% | Drug metabolism [4]: 28.3 nM; Drug metabolism [5]: 2.2 nM

— ChEMBL document CHEMBL5137084 (J Med Chem, 2022)
